Source: paper PMC6594083 (Diabetes, Obesity & Metabolism, 2019)
Where “and” joins values, the source holds several entries; their conditions need not be identical. Equal values may be shown once. Read-outs that look alike come from different tables or passages of the source.

How the values were obtained:
Type in all cases: in vivo, human (Japanese patients)
[1] = test system: Japanese patients with type 1 diabetes mellitus; test: Concomitant insulin daily dose; conditions: day 14
In short: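 Japanese type 1 diabetes patients on insulin; randomized, double-blind, placebo-controlled. Insulin was adjusted by usual clinical practice on physician instruction, with a cut considered if self-monitored glucose fell below 80 mg/dL. Basal, bolus and total daily units recorded; change from baseline to day 14.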

[2] = Pharmacokinetics of ipragliflozin; conditions: human, plasma, oral, AUC24h, day 14, mean ± SD
In short: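 Patients were hospitalized days −2 to 3 and days 13 to 15. […] The analysis set was patients dosed with at least one drug-concentration sample.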

[3] = test system: Japanese patients with type 1 diabetes mellitus; conditions: Day 15; for Glycoalbumin, AMD (95% CI): adjusted mean difference to placebo; for Body weight, mean change from baseline / Glycoalbumin, mean change from baseline: mean ± SD
In short: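 Glycoalbumin and body weight were taken as change from baseline to day 15. Differences from placebo came from an analysis of covariance with baseline as covariate, with 95% CI. Analysed in patients with day-14 pharmacodynamic data.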

[4] = test system: Japanese patients with type 1 diabetes mellitus; test: Safety: serum ketone levels; conditions: for Blood ketone body in patient with AE blood ketone body increased: person; for Mean (SD) change in total serum ketones: baseline until end of treatment
In short: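 Total serum ketones, acetoacetic acid and 3-hydroxybutyric acid were measured at screening, predose on treatment days 1 (baseline), 2, 3, 14 and 15, and in the post-treatment period. Ketone increases were reported as adverse events.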

[5] = test system: Japanese patients with type 1 diabetes mellitus; test: Safety: treatment-emergent adverse events incl. hypoglycaemia
In short: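 Self-monitored blood glucose was checked four times daily, before each meal and at bedtime. A value ≤70 mg/dL (≤3.89 mmol/L) was recorded as a hypoglycaemia adverse event. Adverse events were coded by MedDRA version 18.0 in all dosed patients.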

OC[C@H]1O[C@@H](c2ccc(F)c(Cc3cc4ccccc4s3)c2)[C@H](O)[C@@H](O)[C@@H]1O [ipragliflozin]
Total daily insulin dose, % change from baseline (SD) ([1]; 25 mg/day): −14.77 ± 14.04% | Total daily insulin dose, % change from baseline (SD) ([1]; 50 mg/day): −18.40 ± 12.49% | Total daily insulin dose, % change from baseline (SD) ([1]; 100 mg/day): −19.25 ± 16.77% | AUC(0-t) ([2]; 25 mg/day, 25 mg/day): 2.51 ± 0.495 µg·h/mL | AUC(0-t) ([2]; 50 mg/day, 50 mg/day): 5.79 ± 1.13 µg·h/mL | Glycoalbumin, AMD (95% CI) ([3]; 25 mg/day): −2.17% and −2.17 (−3.84, −0.51) % | Body weight, mean change from baseline ([3]; 25 mg/day): -0.83 ± 0.48 kg | Glycoalbumin, mean change from baseline ([3]; 25 mg/day): −2.67 ± 2.30% | Glycoalbumin, AMD (95% CI) ([3]; 50 mg/day): −2.03% and −2.03 (−3.58, −0.48) % | Body weight, mean change from baseline ([3]; 50 mg/day): -1.18 ± 1.06 kg | Glycoalbumin, mean change from baseline ([3]; 50 mg/day): −2.53 ± 1.52% | Body weight, mean change from baseline ([3]; 100 mg/day): -0.94 ± 0.89 kg | Glycoalbumin, mean change from baseline ([3]; 100 mg/day): −2.95 ± 2.24% | Blood ketone body in patient with AE blood ketone body increased ([4]; 25 mg group, day 15, 24 hours postdose): 991 µmol/L | Mean (SD) change in total serum ketones ([4]; 25 mg/day): 173.38 (267.48) μmol/L | Blood ketone body in patient with AE blood ketone body increased ([4]; 50 mg group, day 15, 24 hours postdose): 968 µmol/L | Mean (SD) change in total serum ketones ([4]; 50 mg/day): 357.07 (294.41) μmol/L | Blood ketone body in patient with AE blood ketone body increased ([4]; 100 mg group, day 2, predose): 1200 µmol/L | Blood ketone body in patient with AE blood ketone body increased ([4]; 100 mg group, day 15, 24 hours postdose): 1770 µmol/L | Mean (SD) change in total serum ketones ([4]; 100 mg/day): 233.18 (387.35) μmol/L | Hypoglycaemia, Asymptomatic ([5]; 25 mg/day (n = 10)): 10 (100.0) patients (%) | Hypoglycaemia, Asymptomatic, number of events ([5]; 25 mg/day (n = 10)): 44 events | Hypoglycaemia, Documented symptomatic ([5]; 25 mg/day (n = 10)): 8 (80.0) patients (%) | Hypoglycaemia, Documented symptomatic, number of events ([5]; 25 mg/day (n = 10)): 58 events | Hypoglycaemia, Drug‐related ([5]; 25 mg/day (n = 10)): 10 (100.0) patients (%) | Hypoglycaemia, Drug‐related, number of events ([5]; 25 mg/day (n = 10)): 83 events | Hypoglycaemia, Major ([5]; 25 mg/day (n = 10)): 0 patients (%) | Hypoglycaemia, Mild, number of events ([5]; 25 mg/day (n = 10)): 102 events | Hypoglycaemia, Moderate ([5]; 25 mg/day (n = 10)): 1 (10.0) patients (%) | Hypoglycaemia, Moderate, number of events ([5]; 25 mg/day (n = 10)): 1 events | Hypoglycaemia, Probable symptomatic ([5]; 25 mg/day (n = 10)): 0 patients (%) | Hypoglycaemia, Relative ([5]; 25 mg/day (n = 10)): 1 (10.0) patients (%) | Hypoglycaemia, Relative, number of events ([5]; 25 mg/day (n = 10)): 1 events | Hypoglycaemia, Serious ([5]; 25 mg/day (n = 10)): 0 patients (%) | Hypoglycaemia, Severe ([5]; 25 mg/day (n = 10)): 0 patients (%) | TEAE Beta 2 microglobulin increased ([5]; 25 mg/day (n = 10)): 1 (10.0) patients (%) | TEAE Blood bilirubin increased ([5]; 25 mg/day (n = 10)): 1 (10.0) patients (%) | TEAE Blood ketone body increased ([5]; 25 mg/day (n = 10)): 1 (10.0) patients (%) | TEAE Constipation ([5]; 25 mg/day (n = 10)): 0 patients (%) | TEAE Decreased appetite ([5]; 25 mg/day (n = 10)): 0 patients (%) | TEAE Gastroenteritis ([5]; 25 mg/day (n = 10)): 1 (10.0) patients (%) | TEAE Headache ([5]; 25 mg/day (n = 10)): 0 patients (%) | TEAE Hemorrhoidal hemorrhage ([5]; 25 mg/day (n = 10)): 0 patients (%) | TEAE Hyperglycaemia ([5]; 25 mg/day (n = 10)): 0 patients (%) | TEAE Hypoglycaemia ([5]; 25 mg/day (n = 10)): 10 (100.0) patients (%) | TEAE Hypoglycaemia, number of events ([5]; 25 mg/day (n = 10)): 103 events | TEAE Nasopharyngitis ([5]; 25 mg/day (n = 10)): 1 (10.0) patients (%) | TEAE Overall ([5]; 25 mg/day (n = 10)): 10 (100.0) patients (%) | TEAE Papule ([5]; 25 mg/day (n = 10)): 0 patients (%) | TEAE Pollakiuria ([5]; 25 mg/day (n = 10)): 0 patients (%) | TEAE Pyrexia ([5]; 25 mg/day (n = 10)): 0 patients (%) | TEAE Upper respiratory tract infection ([5]; 25 mg/day (n = 10)): 0 patients (%) | TEAE Urine ketone body present ([5]; 25 mg/day (n = 10)): 0 patients (%) | TEAE Vomiting ([5]; 25 mg/day (n = 10)): 0 patients (%) | Hypoglycaemia, Asymptomatic ([5]; 50 mg/day (n = 12)): 9 (75.0) patients (%) | Hypoglycaemia, Asymptomatic, number of events ([5]; 50 mg/day (n = 12)): 34 events | Hypoglycaemia, Documented symptomatic ([5]; 50 mg/day (n = 12)): 11 (91.7) patients (%) | Hypoglycaemia, Documented symptomatic, number of events ([5]; 50 mg/day (n = 12)): 96 events | Hypoglycaemia, Drug‐related ([5]; 50 mg/day (n = 12)): 12 (100.0) patients (%) | Hypoglycaemia, Drug‐related, number of events ([5]; 50 mg/day (n = 12)): 122 events | Hypoglycaemia, Major ([5]; 50 mg/day (n = 12)): 0 patients (%) | Hypoglycaemia, Mild, number of events ([5]; 50 mg/day (n = 12)): 141 events | Hypoglycaemia, Moderate ([5]; 50 mg/day (n = 12)): 1 (8.3) patients (%) | Hypoglycaemia, Moderate, number of events ([5]; 50 mg/day (n = 12)): 3 events | Hypoglycaemia, Probable symptomatic ([5]; 50 mg/day (n = 12)): 3 (25.0) patients (%) | Hypoglycaemia, Probable symptomatic, number of events ([5]; 50 mg/day (n = 12)): 3 events | Hypoglycaemia, Relative ([5]; 50 mg/day (n = 12)): 4 (33.3) patients (%) | Hypoglycaemia, Relative, number of events ([5]; 50 mg/day (n = 12)): 11 events | Hypoglycaemia, Serious ([5]; 50 mg/day (n = 12)): 0 patients (%) | Hypoglycaemia, Severe ([5]; 50 mg/day (n = 12)): 0 patients (%) | TEAE Beta 2 microglobulin increased ([5]; 50 mg/day (n = 12)): 0 patients (%) | TEAE Blood bilirubin increased ([5]; 50 mg/day (n = 12)): 0 patients (%) | TEAE Blood ketone body increased ([5]; 50 mg/day (n = 12)): 1 (8.3) patients (%) | TEAE Constipation ([5]; 50 mg/day (n = 12)): 1 (8.3) patients (%) | TEAE Decreased appetite ([5]; 50 mg/day (n = 12)): 1 (8.3) patients (%) | TEAE Gastroenteritis ([5]; 50 mg/day (n = 12)): 0 patients (%) | TEAE Headache ([5]; 50 mg/day (n = 12)): 0 patients (%) | TEAE Hemorrhoidal hemorrhage ([5]; 50 mg/day (n = 12)): 0 patients (%) | TEAE Hyperglycaemia ([5]; 50 mg/day (n = 12)): 1 (8.3) patients (%) | TEAE Hypoglycaemia ([5]; 50 mg/day (n = 12)): 12 (100.0) patients (%) | TEAE Hypoglycaemia, number of events ([5]; 50 mg/day (n = 12)): 144 events | TEAE Nasopharyngitis ([5]; 50 mg/day (n = 12)): 1 (8.3) patients (%) | TEAE Overall ([5]; 50 mg/day (n = 12)): 12 (100.0) patients (%) | TEAE Papule ([5]; 50 mg/day (n = 12)): 1 (8.3) patients (%) | TEAE Pollakiuria ([5]; 50 mg/day (n = 12)): 1 (8.3) patients (%) | TEAE Pyrexia ([5]; 50 mg/day (n = 12)): 1 (8.3) patients (%) | TEAE Upper respiratory tract infection ([5]; 50 mg/day (n = 12)): 0 patients (%) | TEAE Urine ketone body present ([5]; 50 mg/day (n = 12)): 1 (8.3) patients (%) | TEAE Vomiting ([5]; 50 mg/day (n = 12)): 1 (8.3) patients (%) | Hypoglycaemia, Asymptomatic ([5]; 100 mg/day (n = 10)): 9 (90.0) patients (%) | Hypoglycaemia, Asymptomatic, number of events ([5]; 100 mg/day (n = 10)): 60 events | Hypoglycaemia, Documented symptomatic ([5]; 100 mg/day (n = 10)): 7 (70.0) patients (%) | Hypoglycaemia, Documented symptomatic, number of events ([5]; 100 mg/day (n = 10)): 25 events | Hypoglycaemia, Drug‐related ([5]; 100 mg/day (n = 10)): 9 (90.0) patients (%) | Hypoglycaemia, Drug‐related, number of events ([5]; 100 mg/day (n = 10)): 77 events | Hypoglycaemia, Major ([5]; 100 mg/day (n = 10)): 0 patients (%) | Hypoglycaemia, Mild, number of events ([5]; 100 mg/day (n = 10)): 85 events | Hypoglycaemia, Moderate ([5]; 100 mg/day (n = 10)): 0 patients (%) | Hypoglycaemia, Probable symptomatic ([5]; 100 mg/day (n = 10)): 0 patients (%) | Hypoglycaemia, Relative ([5]; 100 mg/day (n = 10)): 0 patients (%) | Hypoglycaemia, Serious ([5]; 100 mg/day (n = 10)): 0 patients (%) | Hypoglycaemia, Severe ([5]; 100 mg/day (n = 10)): 0 patients (%) | TEAE Beta 2 microglobulin increased ([5]; 100 mg/day (n = 10)): 0 patients (%) | TEAE Blood bilirubin increased ([5]; 100 mg/day (n = 10)): 0 patients (%) | TEAE Blood ketone body increased ([5]; 100 mg/day (n = 10)): 2 (20.0) patients (%) | TEAE Constipation ([5]; 100 mg/day (n = 10)): 0 patients (%) | TEAE Decreased appetite ([5]; 100 mg/day (n = 10)): 0 patients (%) | TEAE Gastroenteritis ([5]; 100 mg/day (n = 10)): 0 patients (%) | TEAE Headache ([5]; 100 mg/day (n = 10)): 0 patients (%) | TEAE Hemorrhoidal hemorrhage ([5]; 100 mg/day (n = 10)): 0 patients (%) | TEAE Hyperglycaemia ([5]; 100 mg/day (n = 10)): 0 patients (%) | TEAE Hypoglycaemia ([5]; 100 mg/day (n = 10)): 9 (90.0) patients (%) | TEAE Hypoglycaemia, number of events ([5]; 100 mg/day (n = 10)): 85 events | TEAE Nasopharyngitis ([5]; 100 mg/day (n = 10)): 0 patients (%) | TEAE Overall ([5]; 100 mg/day (n = 10)): 9 (90.0) patients (%) | TEAE Papule ([5]; 100 mg/day (n = 10)): 0 patients (%) | TEAE Pollakiuria ([5]; 100 mg/day (n = 10)): 0 patients (%) | TEAE Pyrexia ([5]; 100 mg/day (n = 10)): 0 patients (%) | TEAE Upper respiratory tract infection ([5]; 100 mg/day (n = 10)): 1 (10.0) patients (%) | TEAE Urine ketone body present ([5]; 100 mg/day (n = 10)): 1 (10.0) patients (%) | TEAE Vomiting ([5]; 100 mg/day (n = 10)): 0 patients (%) | Deaths, serious TEAEs, TEAEs leading to discontinuation ([5]; 25, 50, 100 mg/day for 14 days): no deaths, other serious TEAEs, or TEAEs leading to discontinuation | Ketoacidosis ([5]; 25, 50, 100 mg/day for 14 days): no ketoacidosis was observed
